Assay results reported in ChEMBL document CHEMBL1141931, “Synthesis and evaluation of new antimalarial phenylurenyl chalcone derivatives” (J Med Chem, 2005).

Columns and labels:
Plasmodium falciparum [1] = assay: Inhibitory concentration against Plasmodium falciparum; format: functional, organism-based
Outline: (§1)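 Chloroquine-resistant P. falciparum cultures were exposed to a range of compound concentrations for 48 h, starting at the ring stage. New ring forms were counted by FACS (flow cytometry), and parasitemia was compared with untreated controls to derive IC50.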

[2] = biological target: T1, Histidine-rich protein PFHRP-II (Plasmodium falciparum) (UniProt P05227); details: Plasmodium berghei; 100 uM
T1 sequence (whole entry): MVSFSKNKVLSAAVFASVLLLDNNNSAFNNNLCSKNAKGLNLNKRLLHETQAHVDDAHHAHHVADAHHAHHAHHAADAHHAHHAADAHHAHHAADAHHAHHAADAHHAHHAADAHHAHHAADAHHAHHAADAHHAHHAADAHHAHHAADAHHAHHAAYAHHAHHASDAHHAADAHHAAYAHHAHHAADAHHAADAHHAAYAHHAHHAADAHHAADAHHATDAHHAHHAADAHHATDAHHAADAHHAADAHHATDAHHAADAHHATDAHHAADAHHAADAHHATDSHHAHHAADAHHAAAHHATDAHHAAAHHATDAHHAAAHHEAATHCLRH

Mus musculus [3] = species on record: Mus musculus; assay: Inhibition of hemoglobin hydrolysis in mice (Mus musculus) infected with Plasmodium berghei at 100 uM; format: functional
Falcipain 2 [4] = biological target: T2, Falcipain 2 (Plasmodium falciparum, UniProt Q9N6S8); assay: Inhibitory concentration against recombinant Falcipain-2
T2 sequence (Q9N6S8 whole entry): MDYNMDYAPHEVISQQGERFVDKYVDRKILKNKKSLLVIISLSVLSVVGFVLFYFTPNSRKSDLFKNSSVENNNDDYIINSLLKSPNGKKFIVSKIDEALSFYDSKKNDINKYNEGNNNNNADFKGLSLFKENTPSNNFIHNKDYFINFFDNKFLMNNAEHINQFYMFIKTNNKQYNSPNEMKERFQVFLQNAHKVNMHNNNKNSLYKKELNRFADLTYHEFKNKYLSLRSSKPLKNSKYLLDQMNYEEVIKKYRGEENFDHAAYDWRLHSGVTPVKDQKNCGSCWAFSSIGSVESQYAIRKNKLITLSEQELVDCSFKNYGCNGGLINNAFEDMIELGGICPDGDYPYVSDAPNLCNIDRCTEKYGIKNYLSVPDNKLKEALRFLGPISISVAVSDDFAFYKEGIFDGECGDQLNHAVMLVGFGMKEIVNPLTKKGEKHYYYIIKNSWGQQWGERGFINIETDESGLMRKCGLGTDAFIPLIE

Mus musculus [5] = species on record: Mus musculus; assay: Inhibition of hemoglobin hydrolysis in mice (Mus musculus) infected with Plasmodium berghei at 5 uM; format: functional
Plasmodium falciparum [6] = assay: Inhibitory concentration against Plasmodium falciparum in FACS; format: functional, organism-based; outline: as §1
Falcipain 2 [7] = biological target: T2, Falcipain 2; assay: Inhibitory concentration against falcipain-2; No significant effect impaired solubility
Mus musculus [8] = species on record: Mus musculus; assay: Inhibition of hemoglobin hydrolysis in mice (Mus musculus) infected with Plasmodium berghei at 10 uM; format: functional

Compound | IC50 (Plasmodium falciparum [1]) | other results
Cc1ccc(/C=C/C(=O)c2ccc(NC(=O)Nc3ccccc3)cc2)cc1 | > 10 µM | –
COc1ccc(NC(=O)Nc2ccc(C(=O)/C=C/c3ccc(C)cc3)cc2)cc1 | > 10 µM | –
O=C(Nc1ccccc1)Nc1ccc(C(=O)/C=C/c2ccc(Cl)cc2Cl)cc1 | > 10 µM | –
O=C(Nc1ccccc1)Nc1cccc(C(=O)/C=C/c2ccc3c(c2)OCO3)c1 | > 10 µM | –
Cc1ccc(/C=C/C(=O)c2ccc(NC(=O)Nc3ccc(Cl)cc3)cc2)cc1 | > 10 µM | –
CCN(CC)CCCC(C)Nc1ccnc2cc(Cl)ccc12 (centres undefined) [CHLOROQUINE] | – | inhibition [2]: 86.6%; Inhibition (Mus musculus [3]): 5.15%
COc1ccc(NC(=O)Nc2ccc(C(=O)/C=C/c3ccc4c(c3)OCO4)cc2)cc1 | > 10 µM | –
COc1ccc(/C=C/C(=O)c2cccc(NC(=O)Nc3ccccc3)c2)cc1OC | > 10 µM | –
COc1ccc(NC(=O)Nc2ccc(C(=O)/C=C/c3ccccc3)cc2)cc1 | > 10 µM | –
O=C(Nc1ccccc1)Nc1ccc(C(=O)/C=C/c2ccc(F)cc2)cc1 | > 10 µM | –
O=C(Nc1ccc(Cl)cc1)Nc1ccc(C(=O)/C=C/c2ccc(F)cc2)cc1 | > 10 µM | –
O=C(Nc1ccc(Cl)cc1)Nc1ccc(C(=O)/C=C/c2ccc(Cl)cc2Cl)cc1 | – | IC50 (Falcipain 2 [4]): 2.5 µM; Inhibition (Mus musculus [5]): 60.31%; IC50 (Plasmodium falciparum [6]): 5 µM
O=C(Nc1ccc(Cl)cc1)Nc1ccc(C(=O)/C=C/c2ccc(Cl)cc2)cc1 | – | IC50 (Falcipain 2 [4]): 2.6 µM; IC50 (Plasmodium falciparum [6]): 10 µM
O=C(Nc1ccccc1)Nc1cccc(C(=O)/C=C/c2ccc(Cl)cc2Cl)c1 | – | Inhibition (Mus musculus [5]): 60.72%; IC50 (Plasmodium falciparum [6]): 2.14 µM; IC50 (Falcipain 2 [7]): No significant effect
COc1ccc(NC(=O)Nc2ccc(C(=O)/C=C/c3ccc(Cl)cc3Cl)cc2)cc1 | > 10 µM | –
O=C(Nc1ccccc1)Nc1cccc(C(=O)/C=C/c2ccc(Cl)cc2)c1 | > 10 µM | –
COc1cc(/C=C/C(=O)c2cccc(NC(=O)Nc3ccccc3)c2)cc(OC)c1OC | – | Inhibition (Mus musculus [5]): 51.45%; IC50 (Plasmodium falciparum [6]): 1.76 µM; IC50 (Falcipain 2 [7]): No significant effect
O=C(Nc1ccccc1)Nc1cccc(C(=O)/C=C/c2ccc(Br)cc2)c1 | – | Inhibition (Mus musculus [5]): 66.58%; IC50 (Plasmodium falciparum [6]): 2.1 µM; IC50 (Falcipain 2 [7]): No significant effect
O=C(Nc1ccccc1)Nc1cccc(C(=O)/C=C/c2ccc(F)cc2)c1 | > 10 µM | –
COc1ccc(/C=C/C(=O)c2ccc(NC(=O)Nc3ccccc3)cc2)c(OC)c1 | > 10 µM | –
O=C(Nc1ccccc1)Nc1ccc(C(=O)/C=C/c2ccc(Cl)cc2)cc1 | > 10 µM | –
COc1ccc(NC(=O)Nc2ccc(C(=O)/C=C/c3ccc(OC)cc3OC)cc2)cc1 | > 10 µM | –
COc1cccc(/C=C/C(=O)c2cccc(NC(=O)Nc3ccccc3)c2)c1OC | > 10 µM | –
COc1ccc(/C=C/C(=O)c2ccc(NC(=O)Nc3ccc(Cl)cc3)cc2)cc1 | > 10 µM | –
O=C(Nc1ccccc1)Nc1cccc(C(=O)/C=C/c2ccc(F)cc2F)c1 | > 10 µM | –

Compound | IC50 (Plasmodium falciparum [1]) | other results
O=C(Nc1ccccc1)Nc1ccc(C(=O)/C=C/c2ccc(F)cc2F)cc1 | > 10 µM | –
CC(C)CC(=O)N[C@H](C(=O)N[C@H](C(=O)N[C@@H](CC(C)C)[C@@H](O)CC(=O)N[C@@H](C)C(=O)N[C@@H](CC(C)C)[C@@H](O)CC(=O)O)C(C)C)C(C)C [PEPSTATIN] | – | Inhibition (Mus musculus [8]): 91.91%
O=C(Nc1ccc(Cl)cc1)Nc1ccc(C(=O)/C=C/c2ccc3c(c2)OCO3)cc1 | – | IC50 (Falcipain 2 [4]): 2.5 µM; IC50 (Plasmodium falciparum [6]): 10 µM
COc1ccc(NC(=O)Nc2ccc(C(=O)/C=C/c3ccc(Cl)cc3)cc2)cc1 | > 10 µM | –
COc1ccc(NC(=O)Nc2ccc(C(=O)/C=C/c3ccc(F)cc3F)cc2)cc1 | > 10 µM | –
O=C(Nc1ccccc1)Nc1ccc(C(=O)/C=C/c2ccc3c(c2)OCO3)cc1 | > 10 µM | –
O=C(Nc1ccccc1)Nc1ccc(C(=O)/C=C/c2ccccn2)cc1 | > 10 µM | –
COc1ccc(/C=C/C(=O)c2cccc(NC(=O)Nc3ccccc3)c2)c(OC)c1 | > 10 µM | –
O=C(Nc1ccccc1)Nc1ccc(C(=O)/C=C/c2ccccc2)cc1 | > 10 µM | –
COc1ccc(/C=C/C(=O)c2ccc(NC(=O)Nc3ccccc3)cc2)cc1 | > 10 µM | –
COc1cc(/C=C/C(=O)c2ccc(NC(=O)Nc3ccccc3)cc2)cc(OC)c1OC | > 10 µM | –
O=C(Nc1ccc(Cl)cc1)Nc1ccc(C(=O)/C=C/c2ccc(F)cc2F)cc1 | – | IC50 (Falcipain 2 [4]): 2.6 µM; Inhibition (Mus musculus [5]): 33.04%; IC50 (Plasmodium falciparum [6]): 8 µM
O=C(Nc1ccccc1)Nc1cccc(C(=O)/C=C/c2ccccc2)c1 | > 10 µM | –
CC(C)C[C@H](NC(=O)[C@H]1O[C@@H]1C(=O)O)C(=O)NCCCCN=C(N)N [E-64] | – | IC50 (Falcipain 2 [4]): 0.058 µM; IC50 (Plasmodium falciparum [6]): 2.5 µM
COc1ccc(/C=C/C(=O)c2ccc(NC(=O)Nc3ccc(Cl)cc3)cc2)c(OC)c1 | > 10 µM | –
COc1ccc(/C=C/C(=O)c2ccc(NC(=O)Nc3ccc(OC)cc3)cc2)cc1 | > 10 µM | –
COc1cc(/C=C/C(=O)c2ccc(NC(=O)Nc3ccc(Cl)cc3)cc2)cc(OC)c1OC | – | IC50 (Falcipain 2 [4]): 1.8 µM; IC50 (Plasmodium falciparum [6]): 3 µM
COc1ccc(NC(=O)Nc2ccc(C(=O)/C=C/c3ccc(F)cc3)cc2)cc1 | > 10 µM | –
COc1ccc(NC(=O)Nc2ccc(C(=O)/C=C/c3cc(OC)c(OC)c(OC)c3)cc2)cc1 | > 10 µM | –
CC(=O)N[C@@H](CC(C)C)C(=O)N[C@@H](CC(C)C)C(=O)N[C@H](C=O)CCCNC(=N)N [LEUPEPTIN] | – | IC50 (Falcipain 2 [4]): 0.0058 µM; Inhibition (Mus musculus [8]): 87.02%; IC50 (Plasmodium falciparum [6]): 6.26 µM
Cc1ccc(/C=C/C(=O)c2cccc(NC(=O)Nc3ccccc3)c2)cc1 | – | Inhibition (Mus musculus [5]): 74.93%; IC50 (Plasmodium falciparum [6]): 2.74 µM; IC50 (Falcipain 2 [7]): No significant effect
O=C(Nc1ccc(Cl)cc1)Nc1ccc(C(=O)/C=C/c2ccccc2)cc1 | – | IC50 (Falcipain 2 [4]): 3.8 µM; IC50 (Plasmodium falciparum [6]): 9 µM
COc1ccc(/C=C/C(=O)c2cccc(NC(=O)Nc3ccccc3)c2)cc1 | > 10 µM | –
CN(C)c1ccc(/C=C/C(=O)c2cccc(NC(=O)Nc3ccccc3)c2)cc1 | > 10 µM | –
